ChEMBL document CHEMBL1125724, “Potential anti-AIDS agents. Synthesis and antiviral activity of naphthalenesulfonic acid derivatives against HIV-1 and HIV-2” (1991)
Values after ≈ are worked out from the molar mass of the structure shown.

Tests used:
MT4 [1] = assay: Cell viability at a concentration of 20(33.4) ug/mL (uM).; assay type: functional, Homo sapiens
MT4 [2] = assay: Compound was evaluated for inhibitory effect against MT-4 cells of HIV-2 at a concentration of 20(33.4) ug/mL (uM).; assay type: functional, Homo sapiens
Method in brief: (§1)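 HIV-2 (ROD strain) infected MT-4 cells at multiplicity of infection 0.02, incubated with a range of compound concentrations for 4 days. Viable cells counted by MTT method. Per-concentration inhibition of virus-induced cytopathogenicity; values are means of two separate experiments.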

MT4 [3] = assay: Compound tested for its ability to reduce viability of mock-infected MT-4 cells.; assay type: functional; settings: Homo sapiens, read-out: CD50 (the source's name)
Method in brief: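 Mock-infected MT-4 cells were incubated 4 days with a range of compound concentrations, and viability was read by MTT. CD50 is the 50% cytotoxic dose from reduced viability, given as the mean of two separate experiments.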

MT4 [4] = assay: Compound was evaluated for inhibitory effect against MT-4 cells of HIV-2 at a concentration of 100(167) ug/mL (uM).; assay type: functional, Homo sapiens; method in brief: as §1
MT4 [5] = assay: Compound tested for its inhibition of HIV-2 induced cytopathogenicity in MT-4 cells.; assay type: functional; settings: Homo sapiens, read-out: ED50 (the source's name)
Method in brief: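 MT-4 cells infected with HIV-2 (ROD) at MOI 0.02 and incubated 4 days with a range of compound concentrations. Viable cells were counted by MTT. ED50 is the dose giving 50% inhibition of virus-induced cytopathogenicity, given as the mean of two separate experiments.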

MT4 [6] = assay: Compound was evaluated for inhibitory effect against MT-4 cells of HIV-2 at a concentration of 0.8(1.3) ug/mL (uM).; assay type: functional, Homo sapiens; method in brief: as §1
[7] = molecular target: Human immunodeficiency virus type 1 reverse transcriptase (Human immunodeficiency virus 1) (UniProt Q72547); settings: 33.4 uM
MT4 [8] = assay: Compound was evaluated for inhibitory effect against MT-4 cells of HIV-1 at a concentration of 4(6.7) ug/mL (uM).; assay type: functional, Homo sapiens
Method in brief: (§2)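 HIV-1 (HTLV-III_B) infected MT-4 cells at multiplicity of infection 0.02, incubated with a range of compound concentrations for 4 days. Viable cells counted by MTT method. Per-concentration inhibition of virus-induced cytopathogenicity; values are means of two separate experiments.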

MT4 [9] = assay: Compound tested for its inhibition of HIV-1 induced cytopathogenicity in MT-4 cells.; assay type: functional; settings: Homo sapiens, read-out: ED50 (the source's name)
Method in brief: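 MT-4 cells infected with HIV-1 (HTLV-III_B) at MOI 0.02 and incubated 4 days with a range of compound concentrations. Viable cells were counted by MTT. ED50 is the 50% antiviral dose from inhibition of virus-induced cytopathogenicity, given as the mean of two separate experiments.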

MT4 [10] = assay: Cell viability at a concentration of 100(167) ug/mL (uM).; assay type: functional, Homo sapiens
[11] = molecular target: Human immunodeficiency virus type 1 reverse transcriptase (Human immunodeficiency virus 1) (UniProt Q72547); settings: 6.7 uM
MT4 [12] = assay: Cell viability at a concentration of 4(6.7) ug/mL (uM).; assay type: functional, Homo sapiens
MT4 [13] = assay: Compound was evaluated for inhibitory effect against MT-4 cells of HIV-1 at a concentration of 0.8(1.3) ug/mL (uM).; assay type: functional, Homo sapiens; method in brief: as §2
MT4 [14] = assay: Compound was evaluated for inhibitory effect against MT-4 cells of HIV-2 at a concentration of 4(6.7) ug/mL (uM).; assay type: functional, Homo sapiens; method in brief: as §1
MT4 [15] = assay: Compound was evaluated for inhibitory effect against MT-4 cells of HIV-1 at a concentration of 100(167) ug/mL (uM).; assay type: functional, Homo sapiens; method in brief: as §2
[16] = molecular target: Human immunodeficiency virus type 1 reverse transcriptase (Human immunodeficiency virus 1) (UniProt Q72547)
MT4 [17] = assay: Compound was evaluated for inhibitory effect against MT-4 cells of HIV-1 at a concentration of 20(33.4) ug/mL (uM).; assay type: functional, Homo sapiens; method in brief: as §2
MT4 [18] = assay: Cell viability at a concentration of 0.8(1.3) ug/mL (uM).; assay type: functional, Homo sapiens
MT4 [19] = assay: Cell viability at a concentration of 4(4) ug/mL (uM).; assay type: functional, Homo sapiens
MT4 [20] = assay: Compound was evaluated for inhibitory effect against MT-4 cells of HIV-2 at a concentration of 20(20.2) ug/mL (uM).; assay type: functional, Homo sapiens; method in brief: as §1
MT4 [21] = assay: Compound was evaluated for inhibitory effect against MT-4 cells of HIV-1 at a concentration of 4(4) ug/mL (uM).; assay type: functional, Homo sapiens; method in brief: as §2
[22] = molecular target: Human immunodeficiency virus type 1 reverse transcriptase (Human immunodeficiency virus 1) (UniProt Q72547); assay: Compound tested for % inhibition of cell-free HIV-1 Reverse Transcriptase at a concentration of 505 uM
Method in brief: (§3)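 HIV-1 RT came from disrupted, partially purified, concentrated virions. Reaction ran 30 min at 37 °C in 50 mM Tris-HCl pH 8.4 with 2 mM DTT, 100 mM KCl, 10 mM MgCl2, 0.1% Triton X-100, [methyl-3H]dTTP (1 µCi, 30 Ci/mmol), poly(rA)·oligo(dT) template and compound. It was stopped with 5% TCA, and precipitate was filter-collected and scintillation-counted. Variation was at most 10%.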

[23] = molecular target: Human immunodeficiency virus type 1 reverse transcriptase (Human immunodeficiency virus 1) (UniProt Q72547); assay: Inhibitory dose at a concentration 505 uM cell-free HIV-1 Reverse Transcriptase
Method in brief: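 HIV-1 RT from disrupted, partially purified and concentrated virions. 37 °C for 30 min in 50 mM Tris-HCl pH 8.4, 2 mM DTT, 100 mM KCl, 10 mM MgCl₂, 0.1% Triton X-100, 1 µCi [methyl-³H]dTTP, 0.01 unit poly(rA)·oligo(dT). Stopped with 5% TCA; precipitate collected on glass-fiber filters and counted by scintillation. Means of two experiments; variation ≤10%.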

MT4 [24] = assay: Compound was evaluated for inhibitory effect against MT-4 cells of HIV-1 at a concentration of 100(101) ug/mL (uM).; assay type: functional, Homo sapiens; method in brief: as §2
[25] = molecular target: Human immunodeficiency virus type 1 reverse transcriptase (Human immunodeficiency virus 1) (UniProt Q72547); assay: Compound tested for % inhibition of cell-free HIV-1 Reverse Transcriptase at a concentration of 4 uM; method in brief: as §3
MT4 [26] = assay: Cell viability at a concentration of 100(1.1) ug/mL (uM).; assay type: functional, Homo sapiens
[27] = molecular target: Human immunodeficiency virus type 1 protease (Human immunodeficiency virus 1) (UniProt Q72874); assay: Compound tested for % inhibition of giant cell formation at a concentration of 101 uM
Method in brief: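 MOLT-4 cells were co-cultured 24 h with an equal number of HUT-78/HTLV-III_B cells in the presence of compound. Giant (syncytial) cells were counted microscopically and inhibition of giant cell formation was scored.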

MT4 [28] = assay: Compound was evaluated for inhibitory effect against MT-4 cells of HIV-2 at a concentration of 100(101) ug/mL (uM).; assay type: functional, Homo sapiens; method in brief: as §1
MT4 [29] = assay: Cell viability at a concentration of 20(20.2) ug/mL (uM).; assay type: functional, Homo sapiens
MT4 [30] = assay: Compound was evaluated for inhibitory effect against MT-4 cells of HIV-2 at a concentration of 4(4) ug/mL (uM).; assay type: functional, Homo sapiens; method in brief: as §1
MT4 [31] = assay: Compound was evaluated for inhibitory effect against MT-4 cells of HIV-2 at a concentration of 0.8(0.8) ug/mL (uM).; assay type: functional, Homo sapiens; method in brief: as §1
[32] = molecular target: Human immunodeficiency virus type 1 reverse transcriptase (Human immunodeficiency virus 1) (UniProt Q72547); assay: Compound tested for % inhibition of cell-free HIV-1 Reverse Transcriptase at a concentration of 20.2 uM.; method in brief: as §3
MT4 [33] = assay: Compound was evaluated for inhibitory effect against MT-4 cells of HIV-1 at a concentration of 20(20.2) ug/mL (uM).; assay type: functional, Homo sapiens; method in brief: as §2
MT4 [34] = assay: Cell viability at a concentration of 0.8(0.8) ug/mL (uM).; assay type: functional, Homo sapiens
MT4 [35] = assay: Compound was evaluated for inhibitory effect against MT-4 cells of HIV-1 at a concentration of 0.8(0.8) ug/mL (uM).; assay type: functional, Homo sapiens; method in brief: as §2

Compound: CCCCCCCCCCCCCCCC(=O)Nc1cc(S(=O)(=O)O)cc2cc(S(=O)(=O)O)cc(O)c12
- Cell viability (MT4 [1]): 1
- Inhibition (MT4 [2]): 12%
- CC50 (MT4 [3]): > 100 µg/mL
- Inhibition (MT4 [4]): 100%
- EC50 (MT4 [5]): 40 µg/mL (≈ 71.7 µM)
- Inhibition (MT4 [6]): 6%
- inhibition [7]: 4%
- Inhibition (MT4 [8]): 0%
- EC50 (MT4 [9]): 42 µg/mL (≈ 75.3 µM)
- Cell viability (MT4 [10]): 0
- inhibition [11]: 9%
- Cell viability (MT4 [12]): 0
- Inhibition (MT4 [13]): 5%
- Inhibition (MT4 [14]): 3%
- Inhibition (MT4 [15]): 100%
- ID50 [16]: 50 µg/mL (≈ 89.6 µM)
- Inhibition (MT4 [17]): 7%
- Cell viability (MT4 [18]): 0

Compound: O=S(=O)([O-])c1cc(NS(=O)(=O)c2ccc(-c3ccc(S(=O)(=O)Nc4cc(S(=O)(=O)[O-])c5cccc(S(=O)(=O)[O-])c5c4)cc3)cc2)cc2c(S(=O)(=O)[O-])cccc12.[Na+].[Na+].[Na+].[Na+]
- Cell viability (MT4 [19]): 0
- CC50 (MT4 [3]): > 100 µg/mL
- Inhibition (MT4 [20]): 9%
- Inhibition (MT4 [21]): 1%
- EC50 (MT4 [5]): 43 µg/mL
- inhibition [22]: 100%
- ID50 [23]: 370 µg/mL
- Inhibition (MT4 [24]): 100%
- inhibition [25]: 0%
- Cell viability (MT4 [26]): 0
- EC50 (MT4 [9]): 42 µg/mL
- inhibition [27]: 100%
- Inhibition (MT4 [28]): 94%
- Cell viability (MT4 [29]): 0
- Inhibition (MT4 [30]): 1%
- Inhibition (MT4 [31]): 0%
- inhibition [32]: 0%
- Inhibition (MT4 [33]): 8%
- Cell viability (MT4 [34]): 1
- Inhibition (MT4 [35]): 0%
